NadD inh: blocks S. aureus nicotinate mononucleotide adenylyltransferase | purified NadD enzyme, colorimetric absorbance read-out | inhibition, % at 20 µM | 360,000 tested, 0.78% active; in the data active = inhibition above about 26%
rCAG RNA binder: r(CAG) repeat RNA binding. TO-PRO-1 dye displacement fluorescence. inhibition, % at 3 µM. 370,000 tested, 1.3% active;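 active = inhibition above the plate cutoff, the mean of all test compounds on that plate plus 3 SD, cut at about 35% in these data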;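 also: 0% = DMSO alone and 100% = 100 µM mitoxantrone as full dye displacement; higher means more dye released from RNA so lower well fluorescence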
ASAP1 GAP inh: blocks human ASAP1-stimulated Arf1 GTP hydrolysis. AID 624377. Q9ULH1. GDP FP detection. inhibition, % at 16.5 µM. 360,000 tested, 0.19% active; in the data active = inhibition above about 25%;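 also: 0% = vehicle with enzyme and substrate and 100% = no enzyme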
Target sequence (Q9ULH1 325-724 limits assumed): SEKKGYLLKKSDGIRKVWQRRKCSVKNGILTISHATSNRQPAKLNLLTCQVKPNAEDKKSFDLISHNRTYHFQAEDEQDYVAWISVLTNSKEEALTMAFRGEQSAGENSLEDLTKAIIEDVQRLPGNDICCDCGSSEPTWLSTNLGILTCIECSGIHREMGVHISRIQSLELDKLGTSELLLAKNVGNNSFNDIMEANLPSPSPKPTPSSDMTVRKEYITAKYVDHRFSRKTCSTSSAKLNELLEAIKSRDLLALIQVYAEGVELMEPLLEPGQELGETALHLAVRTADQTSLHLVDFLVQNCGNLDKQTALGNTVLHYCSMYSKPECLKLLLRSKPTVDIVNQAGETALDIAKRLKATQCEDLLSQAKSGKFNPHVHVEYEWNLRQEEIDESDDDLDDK
ARFGAP1 inhibitor: inhibitors of rat ARFGAP1 | Q62848 | 360,000 tested, 0.26% active | inhibition, % at 16.5 µM | Arfgap1-stimulated ARF1 GTP hydrolysis, GDP FP detection;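 active = inhibition above a per-plate limit, mean inhibition of low control wells plus 3 SD, cut at about 25% in these data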;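 also: 0% = DMSO wells with enzyme and 100% = wells lacking Arfgap1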
Target sequence (Q62848 1-136 limits assumed): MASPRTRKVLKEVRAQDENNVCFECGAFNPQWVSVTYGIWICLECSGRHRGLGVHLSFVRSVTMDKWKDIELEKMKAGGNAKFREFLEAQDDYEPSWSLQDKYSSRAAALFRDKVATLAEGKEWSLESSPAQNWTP
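System: truncated rat Arfgap1 GAP domain / Medium: HEPES-based buffer, pH 7.5 / Also added: N-terminally truncated human ARF1-GTP substrate / Incubation: enzyme reaction 120 min at 25 °C after 20 min preincubation / Measured by: FP of antibody-bound GDP Alexa 633 tracer, ex 620/em 688 nm / Replicates: singlicate, each compound tested once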
rCAG bind conf: r(CAG) RNA repeat binding, confirmation; inhibition, % at 3 µM; shares compounds with rCAG RNA binder; TO-PRO-1 dye displacement fluorescence; 4,300 tested, 70% active;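 active = inhibition above a per-plate cutoff, the mean inhibition of sample wells plus 3 SD, cut at about 35% in these data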;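 also: loss of TO-PRO-1 fluorescence as compound displaces dye from 1x1 AA loop RNA; 0% = DMSO only wells and 100% = 100 µM mitoxantrone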
DNA CAG counter: counter-screen for rCAG RNA binders: DNA CAG dye complex inhibitors; shares compounds with rCAG RNA binder; d(CAG) DNA oligo TO-PRO-1 dye displacement, fluorescence; inhibition, % at 3 µM; 4,300 tested, 94% active; AID 652068;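 active = inhibition above its plate's cutoff, the mean test-well inhibition plus 3 SD, cut at about 4.8% in these data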;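 also: 0% = DNA dye mix with DMSO and 100% = 100 µM mitoxantrone; hits displace the dye from DNA and so lower well fluorescence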
* = called active by the depositor; . = no result shown. This is a sample that favours compounds with a hit; in the whole collection about 2.2% have one here.

SMILES	NadD inh	rCAG RNA binder	ASAP1 GAP inh	ARFGAP1 inhibitor	rCAG bind conf	DNA CAG counter
COc1ccc(/C=N/Nc2snc(SC)c2C#N)cc1OC	-9	50*	12	20	36*	11*
CC1(C(=O)NS(=O)(=O)c2ccc(Cl)s2)CCN1C(=O)C1(c2ccccc2)CCCC1 (stereo not drawn)	1	49*	5	-1	51*	16*
N#Cc1c(-c2c(Cl)cccc2Cl)noc1/C=C/Nc1ccc(C(=O)O)cc1	8	44*	2	2	44*	10*
COc1ccccc1N1CCN(C(=O)Cc2c(C(=O)O)[nH]c3ccc(Cl)cc23)CC1	16	39*	-4	-10	42*	11*
CN(C)S(=O)(=O)c1cccc(C(=O)Nc2ccc(N3CCOCC3)cc2)c1	5	4	-14	19	.	.
Cc1cc(C(=O)OCCCN(C)C2CN(Cc3cn(Cc4ccccc4C(F)(F)F)nn3)S(=O)(=O)C2)no1 (stereo not drawn)	.	2	.	.	.	.
O=C(Nc1ccc(Cl)c(C(F)(F)F)c1)C1Cc2c(-c3ccc4c(c3)OCO4)ccnc2O1 (stereo not drawn)	8	7	8	1	.	.
Cc1ccc(/C=C2\SC(=S)N(CC3CCCO3)C2=O)o1 (stereo not drawn)	4	46*	-2	2	40*	15*
CCOC(=O)c1c(N)sc2c1CCC(C)C2 (stereo not drawn)	17	4	4	7	.	.
Cc1ccc(NC(=S)N/N=C/c2c(C)nn(-c3ccccc3)c2N2CCCC2)cc1	17	4	7	4	.	.
C#CCNC(=O)C[C@H]1C[C@@]2(C(=O)OC)C(=C[C@H](COCc3ccccc3)O[C@@H]2C)N(Cc2cccc3ccccc23)C1=O	.	8	.	.	.	.
Cc1ccc2oc(C(=O)Nc3ccc(S(=O)(=O)Nc4onc(C)c4C)cc3)cc(=O)c2c1	-8	16	-2	-1	.	.
COc1cc([C@@H]2CC=C(C(=O)O)[C@H](c3ccc(Cl)cc3)N2S(=O)(=O)c2ccc(C)cc2)cc(OC)c1OC	3	35*	4	0	34	7.6*
O=S(=O)(Nc1nc(-c2ccco2)c(-c2ccco2)s1)c1ccc(F)cc1F	6	62*	-7	-14	53*	20*
COc1ccc(C(=O)OCC(=O)NC2CCCCCCC2)cc1OC	-6	-2	14	7	.	.
O=C(O)c1cccc(S(=O)(=O)N2CCC(Cc3ccccc3)CC2)c1	-8	22	-5	3	.	.
COc1cc(NC(=O)C2CCN(S(=O)(=O)c3ccc4[nH]c(=O)oc4c3)CC2)cc(OC)c1	4	36*	-9	-13	23	9.2*
Cc1ccc(NC(=O)Nc2nc(-c3ccc(C)s3)cs2)cc1	0	52*	12	-4	17	21*
Cc1ccc(S(=O)(=O)N/N=C\c2cn(-c3ccccc3)nc2-c2ccccc2)cc1	6	23	2	6	.	.
COC(=O)[C@]12C[C@H](CC(=O)NCc3ccccc3)C(=O)N(CCC3=CCCCC3)C1=C[C@H](C1CCCC1)O[C@@H]2C	.	2	.	.	.	.
CCOC(=O)C1=C(C)N=c2s/c(=C/c3cccc(OCC(=O)O)c3)c(=O)n2C1c1ccc(F)cc1 (stereo not drawn)	.	71*	-7	2	76*	38*
COC(=O)c1cccc(Nc2cc(C)n(-c3cccc(C(=O)OC)c3)c(=O)c2)c1	.	3	12	1	.	.
Cc1cc(C)cc(N(CC(=O)NC2CCC(C)CC2)S(=O)(=O)c2ccc(C(C)(C)C)cc2)c1 (stereo not drawn)	.	0	.	.	.	.
COc1cc(NC(=O)Nc2ccc(Cl)c(Cl)c2)c(C(=O)O)cc1OC	-5	70*	3	-10	54*	15*
COc1ccc(NC(=O)c2ccccc2NC(=O)c2ccccc2)cc1	-7	3	3	7	.	.
SMILES	NadD inh	rCAG RNA binder	ASAP1 GAP inh	ARFGAP1 inhibitor	rCAG bind conf	DNA CAG counter
O=C1N=c2ccccc2=C1c1sc(Nc2ccc(O)cc2)nc1O	33*	41*	-7	2	26	18*
Cc1oc2c(cc(NS(=O)(=O)c3cccs3)c3ccccc32)c1C(=O)OC(C)C	-1	37*	15	1	32	9.5*
COc1ccc(C2=NN(c3ccccc3)C(=O)/C2=C\c2ccc(O)c(OC)c2)cc1	14	57*	18	3	66*	29*
O=C(O)c1cnn(-c2nc(-c3cccc(F)c3)cs2)c1C(F)(F)F	-6	5	16	12	.	.
Cc1cc(F)ccc1C(O)c1ncc(-c2ccccc2C(F)(F)F)[nH]1 (stereo not drawn)	-2	-1	2	2	.	.
CN1CCCCC(NC(=O)C2CCCCC2)C1=O (stereo not drawn)	.	2	12	14	.	.
O=C(OC12CCCN(C1)/C(=C/c1ccncc1)C2)c1cccc(F)c1 (stereo not drawn)	.	1	.	.	.	.
O=C(O)CN1C(=O)/C(=C\c2ccccc2OCc2ccc(Cl)cc2)SC1=S	5	74*	15	-26	84*	47*
Nc1nc(=S)[nH]c2c1C1(CCCC1)Cc1ccccc1-2	27	6	3	4	.	.
Cc1cc2[nH]c(=O)c(=O)[nH]c2cc1S(=O)(=O)N1CCN(c2cccc(Cl)c2)CC1	23	23	5	-4	.	.
O=C(NCc1ccco1)c1sc(=S)n2c1[nH]c(=O)c1ccccc12	6	62*	4	-12	66*	22*
CCC1(C2C=COC=C2)NC(=O)NC1=O (stereo not drawn)	3	2	20	-4	.	.
Cc1ccc(O)c(-c2cc(C(=O)Nc3ccc(S(=O)(=O)Nc4nccc(C)n4)cc3)[nH]n2)c1	6	59*	1	7	49*	17*
O=C(N[C@H](C(=O)N1CCC[C@H]1C(=O)NCc1ccccc1)C1CCCCC1)c1ccc(Cl)cc1Cl	.	0	2	13	.	.
COc1ccc(NS(=O)(=O)c2c(F)cc(F)c(Cl)c2F)cc1S(=O)(=O)N1CCCCC1	-3	40*	-2	4	36*	11*
Cc1nn(CCc2nc(-c3ccco3)cs2)c2[nH]c(=O)cc(C(F)(F)F)c12	15	58*	-11	-1	13	1
COc1ccc(C(=O)NCCN2C(=O)C3C4C=CC(C4)C3C2=O)cc1OC (stereo not drawn)	.	-1	.	.	.	.
